The text below walks through data of ChEMBL document CHEMBL1141029, “Allosteric inhibitors of Akt1 and Akt2: discovery of [1,2,4]triazolo[3,4-f][1,6]naphthyridines with potent and balanced activity” (Bioorg Med Chem Lett, 2009).

Each structure is given as a SMILES string. Some results are limits rather than exact numbers.

Data set [1] has as its target T1, RAC-alpha serine/threonine-protein kinase (Homo sapiens, UniProt P31749). The data set can be described thus: Inhibition of human cloned Akt1 expressed in Drosophila S2 cells by HTRF assay. Format: cell-based.
Data set [2] addresses T2, RAC-beta serine/threonine-protein kinase (Homo sapiens, UniProt P31751). The data set can be described thus: Inhibition of human cloned Akt2 expressed in Drosophila S2 cells by HTRF assay. The class given is cell-based.
For data set [3], the target named is T1, RAC-alpha serine/threonine-protein kinase. The data set can be described thus: Inhibition of Akt1 by cell based assay.
Data set [4] addresses T2, RAC-beta serine/threonine-protein kinase. The data set can be described thus: Inhibition of Akt2 by cell based assay.
Data set [5] is described as follows: Inhibition of PKA.
Data set [6] in a line: Inhibition of PKC.
The target of data set [7] is T3, Serine/threonine-protein kinase Sgk1 (Homo sapiens, UniProt O00141).
T3 sequence (O00141 whole entry): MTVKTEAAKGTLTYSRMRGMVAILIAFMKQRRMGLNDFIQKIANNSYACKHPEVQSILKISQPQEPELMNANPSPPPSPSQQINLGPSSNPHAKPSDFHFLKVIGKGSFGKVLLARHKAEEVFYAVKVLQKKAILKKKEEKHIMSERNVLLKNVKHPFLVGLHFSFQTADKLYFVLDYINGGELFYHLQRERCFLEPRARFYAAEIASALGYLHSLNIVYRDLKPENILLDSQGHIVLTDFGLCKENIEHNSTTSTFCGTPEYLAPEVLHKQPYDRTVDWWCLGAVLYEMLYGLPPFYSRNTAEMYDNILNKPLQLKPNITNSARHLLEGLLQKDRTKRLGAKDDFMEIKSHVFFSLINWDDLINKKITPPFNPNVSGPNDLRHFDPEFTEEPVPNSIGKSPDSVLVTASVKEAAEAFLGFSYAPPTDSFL
Kind of data set: Inhibition of SGK.

For data set [8], the target named is Voltage-gated inwardly rectifying potassium channel KCNH2 (Homo sapiens, UniProt Q12809). The data set can be described thus: Inhibition of human ERG expressed in HEK cells by competitive radioligand binding assay. The class given is cell-based, HEK293.
Data set [9] is described as follows: Drug level in blood of nude mouse xenografted with […] at 18 mg/mL after 20 hrs. The class given is ADME, tissue-based. To be noted: whole blood, read-out: Drug uptake. The procedure, abridged:
(§1)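 Nude mice bearing C33a cervical carcinoma tumours, 3 per concentration. Hydrochloride salt in 25% hydroxypropyl-b-cyclodextrin given by mini-pump at 8 µL/hr for 20 hrs, pump solution 70 or 18 mg/mL. Blood drawn for PK at 3, 6, 8, 11 and 20 h, so steady-state blood level is known. Euthanized at 20 h. Akt1 and Akt2 phosphorylation activity measured in lung as % inhibition.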

A short description of data set [10]: Drug level in blood of nude mouse xenografted with […] at 70 mg/mL after 20 hrs. The class given is ADME, tissue-based. The note with it: whole blood, read-out: Drug uptake. In outline:
as §1

Data set [11] deals with Mus musculus. The data set can be described thus: Inhibition of Akt1 phosphorylation in lung of nude mouse xenografted with C33a cells at 18 mg/mL administered through mini-pump after 20 hrs by IP kinase assay. Format: functional. In outline:
as §1

Data set [12] deals with Mus musculus. The data set can be described thus: Inhibition of Akt2 phosphorylation in lung of nude mouse xenografted with C33a cells at 18 mg/mL administered through mini-pump after 20 hrs by IP kinase assay. The class given is functional. In outline: as §1
The test system of data set [13] is Mus musculus. Kind of data set: Inhibition of Akt2 phosphorylation in lung of nude mouse xenografted with C33a cells at 70 mg/mL administered through mini-pump after 20 hrs by IP kinase assay. The class given is functional. In outline: as §1
Data set [14] in a line: Drug level in blood of nude mouse xenografted with […] at 10 mg/mL after 20 hrs. To be noted: whole blood, read-out: Drug uptake. Format: ADME, tissue-based.
Data set [15] relates to Mus musculus. The data set can be described thus: Inhibition of Akt1 phosphorylation in lung of nude mouse xenografted with C33a cells at 70 mg/mL administered through mini-pump after 20 hrs by IP kinase assay. To be noted: in the assay text read “10 mg/mL” for “70 mg/mL”. The class given is functional.
For data set [16], the system named is Mus musculus. Kind of data set: Inhibition of Akt2 phosphorylation in lung of nude mouse xenografted with C33a cells at 10 mg/mL administered through mini-pump after 20 hrs by IP kinase assay. The class given is functional.

T1 sequence (P31749 whole entry): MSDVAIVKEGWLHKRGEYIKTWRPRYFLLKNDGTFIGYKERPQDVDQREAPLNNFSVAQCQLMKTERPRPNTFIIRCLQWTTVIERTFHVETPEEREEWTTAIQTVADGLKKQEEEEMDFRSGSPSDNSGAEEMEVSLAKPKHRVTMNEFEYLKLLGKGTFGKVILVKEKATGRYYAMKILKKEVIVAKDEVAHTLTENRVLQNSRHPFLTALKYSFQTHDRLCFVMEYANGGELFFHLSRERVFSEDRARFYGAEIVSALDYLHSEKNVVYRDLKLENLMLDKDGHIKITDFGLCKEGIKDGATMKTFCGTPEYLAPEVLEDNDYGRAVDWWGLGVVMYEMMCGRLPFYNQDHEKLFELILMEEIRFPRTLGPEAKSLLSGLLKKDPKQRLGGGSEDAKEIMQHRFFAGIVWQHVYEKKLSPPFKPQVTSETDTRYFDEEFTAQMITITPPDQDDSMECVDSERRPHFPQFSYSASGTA
Sequence of Voltage-gated inwardly rectifying potassium channel KCNH2 (Q12809 whole entry): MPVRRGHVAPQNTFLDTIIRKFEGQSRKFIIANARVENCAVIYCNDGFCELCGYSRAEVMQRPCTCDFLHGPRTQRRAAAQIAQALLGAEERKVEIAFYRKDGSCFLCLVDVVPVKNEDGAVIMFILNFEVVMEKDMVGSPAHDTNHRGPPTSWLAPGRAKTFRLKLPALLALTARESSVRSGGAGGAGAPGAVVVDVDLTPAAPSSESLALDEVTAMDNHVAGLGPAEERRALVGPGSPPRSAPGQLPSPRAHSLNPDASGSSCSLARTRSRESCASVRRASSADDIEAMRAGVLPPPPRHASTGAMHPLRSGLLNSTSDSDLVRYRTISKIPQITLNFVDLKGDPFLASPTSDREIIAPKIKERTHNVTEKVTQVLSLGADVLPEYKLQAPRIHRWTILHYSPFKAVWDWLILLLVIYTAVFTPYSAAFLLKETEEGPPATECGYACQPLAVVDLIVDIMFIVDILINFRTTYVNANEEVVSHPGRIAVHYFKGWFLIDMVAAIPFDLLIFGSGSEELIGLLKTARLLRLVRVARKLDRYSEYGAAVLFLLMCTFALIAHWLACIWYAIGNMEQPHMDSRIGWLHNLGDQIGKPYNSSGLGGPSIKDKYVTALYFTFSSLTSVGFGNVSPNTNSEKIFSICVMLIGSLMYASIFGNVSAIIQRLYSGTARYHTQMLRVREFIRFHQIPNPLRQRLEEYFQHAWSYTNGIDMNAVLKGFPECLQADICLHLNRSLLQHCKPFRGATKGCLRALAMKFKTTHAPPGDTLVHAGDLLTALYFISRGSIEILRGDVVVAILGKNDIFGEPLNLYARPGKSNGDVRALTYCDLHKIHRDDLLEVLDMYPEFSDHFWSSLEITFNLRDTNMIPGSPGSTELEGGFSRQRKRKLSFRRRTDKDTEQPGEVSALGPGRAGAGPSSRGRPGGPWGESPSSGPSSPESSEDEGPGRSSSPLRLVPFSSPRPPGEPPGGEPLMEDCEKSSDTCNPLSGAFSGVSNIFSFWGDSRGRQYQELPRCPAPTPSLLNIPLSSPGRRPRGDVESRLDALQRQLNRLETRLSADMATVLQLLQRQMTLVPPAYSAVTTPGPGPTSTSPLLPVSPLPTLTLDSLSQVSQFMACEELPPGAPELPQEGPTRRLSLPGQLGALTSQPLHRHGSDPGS
T2 sequence (P31751 whole entry): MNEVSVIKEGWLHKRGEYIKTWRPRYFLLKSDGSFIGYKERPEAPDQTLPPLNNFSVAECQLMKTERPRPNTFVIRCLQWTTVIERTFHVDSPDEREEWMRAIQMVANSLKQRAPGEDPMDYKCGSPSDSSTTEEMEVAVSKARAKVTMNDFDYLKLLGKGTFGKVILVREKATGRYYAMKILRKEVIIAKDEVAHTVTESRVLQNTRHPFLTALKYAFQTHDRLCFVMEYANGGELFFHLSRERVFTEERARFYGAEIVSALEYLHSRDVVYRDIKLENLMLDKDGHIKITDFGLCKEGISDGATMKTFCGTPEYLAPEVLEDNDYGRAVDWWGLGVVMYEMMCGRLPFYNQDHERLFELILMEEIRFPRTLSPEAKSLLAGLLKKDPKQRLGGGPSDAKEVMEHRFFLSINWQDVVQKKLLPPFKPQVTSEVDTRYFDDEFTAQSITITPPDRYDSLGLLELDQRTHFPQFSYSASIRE

Turning to `OCCNCc1nnc2c3cc(-c4ccccc4)c(-c4ccc(CN5CCC(c6n[nH]c(-c7ccccn7)n6)CC5)cc4)nc3ccn12`, the half-inhibitory concentration (IC50) in data set [1] was 17 nM; in [2], 77.9 nM; in [3], 41.8 nM; in data set [4], 251 nM; in data set [5], greater than 50000 nM; in data set [6], greater than 50000 nM. The same compound yielded a 50% inhibitory concentration (IC50) in data set [7] greater than 50000 nM.

As for `Cc1nnc2c3cc(-c4ccccc4)c(-c4ccc(CN5CCC(c6n[nH]c(-c7ccccn7)n6)CC5)cc4)nc3ccn12`, the concentration for half-maximal inhibition (IC50) in data set [1] was 4.6 nM; in data set [2], 14.6 nM; in data set [3], 24.6 nM; in data set [4], 177 nM; in data set [5], greater than 50000 nM; in data set [6] it was greater than 50000 nM. In data set [7], this compound yielded a 50% inhibitory concentration (IC50) greater than 50000 nM.

With `CN1CCN(Cc2nnc3c4cc(-c5ccccc5)c(-c5ccc(CN6CCC(c7n[nH]c(-c8ccccn8)n7)CC6)cc5)nc4ccn23)CC1`, the IC50 in data set [1] was 9.9 nM; in data set [2] it was 55.1 nM; in data set [3] it was 62.5 nM; in data set [4], 376 nM; in data set [5], greater than 50000 nM; in [6] it was greater than 50000 nM. Moreover, the IC50 in [7] was greater than 50000 nM.

Take `c1ccc(-c2cc3c(ccn4cnnc34)nc2-c2ccc(CN3CCC(c4n[nH]c(-c5ccccn5)n4)CC3)cc2)cc1`: the half-inhibitory concentration (IC50) in [8] was greater than 10000 nM; in data set [1], 4 nM; in data set [3], 5 nM; in data set [4], 41 nM; in data set [5] it was greater than 50000 nM; in [6] it was greater than 50000 nM. In addition, in data set [7], the IC50 is greater than 50000 nM. The concentration at 20 h in data set [9] was determined as 1800 nM; in [10], 1700 nM. Further, the results for the “inhibition (INH)” value in data set [11], in data set [12] and in data set [13] were 92%, 41% and 35%, respectively.

On to `Nc1nnc2c3cc(-c4ccccc4)c(-c4ccc(CN5CCC(c6n[nH]c(-c7ccccn7)n6)CC5)cc4)nc3ccn12`, for which the IC50 in data set [1] was 2.8 nM; in data set [2], 9.4 nM; in data set [3], 18.1 nM; in data set [4] it was 47.7 nM; in data set [5], greater than 50000 nM; in data set [6], greater than 50000 nM. Also, the IC50 in [7] is greater than 50000 nM.

In the case of `Sc1nnc2c3cc(-c4ccccc4)c(-c4ccc(CN5CCC(c6n[nH]c(-c7ccccn7)n6)CC5)cc4)nc3ccn12`, the IC50 in data set [1] is 10 nM; in data set [2], 10.4 nM; in [3], 17 nM; in [4], 108 nM; in data set [5] it was greater than 50000 nM; in data set [6] it was greater than 50000 nM. The same compound returned an IC50 in data set [7] greater than 50000 nM.

`Oc1nnc2c3cc(-c4ccccc4)c(-c4ccc(CN5CCC(c6n[nH]c(-c7ccccn7)n6)CC5)cc4)nc3ccn12`: the IC50 in data set [8] was 5310 nM; in data set [1], 2.6 nM; in data set [2] it was 6.7 nM; in data set [3], 27 nM; in [4], 168 nM; in data set [5], greater than 50000 nM. Moreover, the 50% inhibitory concentration (IC50) in data set [6] and in data set [7] was greater than 50000 nM throughout.

`O=c1[nH]ccc2nc(-c3ccc(CN4CCC(c5n[nH]c(-c6ccccn6)n5)CC4)cc3)c(-c3ccccc3)cc12` yielded an IC50 in data set [8] of 5610 nM. Also, the concentration at 20 h in data set [14] is 3000 nM. For the same compound, the “inhibition (INH)” value in data set [15] is 85%; in data set [16], 4%.

As for `Nc1nnc2c3cc(-c4ccccc4)c(-c4ccc(CN5CCC(n6cnc(-c7ccccn7)c6)CC5)cc4)nc3ccn12`, the IC50 came out at 3.3 nM in data set [1], 2.8 nM in data set [2], 18.3 nM in [3] and 74.8 nM in data set [4].

`ClCc1nnc2c3cc(-c4ccccc4)c(-c4ccc(CN5CCC(c6n[nH]c(-c7ccccn7)n6)CC5)cc4)nc3ccn12`: the IC50 is 2020 nM in [8]; 26.7 nM in data set [1]; 10.5 nM in [2]; 113 nM in [3]; 483 nM in data set [4]; greater than 50000 nM in [5]. Moreover, the half-inhibitory concentration (IC50) in data set [6] and in data set [7] was greater than 50000 nM each time.

For `NC(=O)Nc1nnc2c3cc(-c4ccccc4)c(-c4ccc(CN5CCC(c6n[nH]c(-c7ccccn7)n6)CC5)cc4)nc3ccn12`, the IC50 in data set [1] is 8.5 nM; in data set [2] it was 24.1 nM; in data set [3], 265 nM; in data set [4], 1210 nM; in [5], greater than 50000 nM; in data set [6], greater than 50000 nM. The compound also registered a half-inhibitory concentration (IC50) in data set [7] greater than 50000 nM.
